Source: ChEMBL document CHEMBL1126752, “Synthesis and biological activity of cis-(3aR)-(-)-2,3,3a,4,5,9b-hexahydro- 3-propyl-1H-benz[e]indole-9-carboxamide: a potent and selective 5-HT1A receptor agonist with good oral availability” (J Med Chem, 1993)
Activity calls are given as the source filed them. The calls are words filed in the database; no cut-off is given here.

How the values were obtained:
Felis catus [1] = assay: Inhibition of sympathetic nerve discharge (SND) in anesthetized cat; assay type: functional
Method in brief: (§1)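 Adult cats (2.5-4.0 kg) anesthetized with ketamine 11 mg/kg im then chloralose 80 mg/kg iv. Animals paralyzed with gallamine, ventilated, and kept at 37-38 °C. Blood pressure recorded via femoral artery. Sympathetic activity quantified by cumulative integration. Increasing doses given iv cumulatively at 20-min intervals.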

Rattus norvegicus [2] = assay: 5-HTP accumulation in hemispheres of reserpinized rats following subcutaneous administration; assay type: functional; details: sc
Rattus norvegicus [3] = species on record: Rattus norvegicus; assay: Inhibition of 5-HT1A cell firing in rats; assay type: functional
Method in brief: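 Male Sprague-Dawley rats (280-330 g) under chloral hydrate anesthesia (400 mg/kg ip), drug given iv via femoral vein in distilled water. Dorsal raphe serotonergic neurons recorded extracellularly and confirmed histologically by dye deposit. Firing rate followed by integrated ratemeter.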

Mus musculus [4] = assay: Swimming activity of the treated mice/control mice at 12 umol/kg, sc (p < 0.001); assay type: functional
Rattus norvegicus [5] = assay: DOPA accumulation in hemispheres of reserpinized rats following subcutaneous administration at highest dose tested (50 umol/kg); Inactive; assay type: functional, organism-based
Rattus norvegicus [6] = assay: In vivo motor activity at 10 umol/kg (po) in male rats expressed as accumulated counts/30 min (p < 0.05)
Mus musculus [7] = assay: Swimming activity of the treated mice/control mice at 41 umol/kg, sc (p < 0.001); assay type: functional
Rattus norvegicus [8] = assay: DOPA accumulation in corpus striatum of reserpinized rats following subcutaneous administration at highest dose tested (50 umol/kg); Inactive; assay type: functional, organism-based
Mus musculus [9] = assay: Swimming activity of the treated mice/control mice at 1.2 umol/kg, sc; assay type: functional
Felis catus [10] = assay: Maximum decrease in sympathetic nerve discharge in anesthetized cat; assay type: functional
Method in brief: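 Cats (2.5-4.0 kg) anesthetized with ketamine 11 mg/kg im then chloralose 80 mg/kg iv, paralyzed with gallamine and ventilated, rectal temperature kept at 37-38 °C. Increasing iv doses given cumulatively at 20-min intervals; sympathetic activity quantified by cumulative integration and expressed as percent of control.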

Rattus norvegicus [11] = assay: Oral availability obtained from blood plasma levels of the parent compound following 1 uMol /kg intravenous and 20 umol /kg peroral administration; assay type: functional, organism-based
Method in brief: (§2)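 Male Sprague-Dawley rats (300 g) with arterial catheters, sampled from 24 h after surgery for 10-24 h; oral groups starved 18 h with free water. Blood levels measured by GC/MS with internal standard, samples run in duplicate. Availability from po vs iv AUC (n = 4), dosed 1 μmol/kg iv and 20 μmol/kg po.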

Rattus norvegicus [12] = assay: In vivo motor activity at 61 umol/kg (po) in male rats expressed as accumulated counts/30 min (p < 0.001); assay type: functional
Rattus norvegicus [13] = assay: DOPA accumulation in limbic system of reserpinized rats following subcutaneous administration at highest dose tested (50 umol/kg); Inactive; assay type: functional, organism-based
Rattus norvegicus [14] = assay: DOPA accumulation in limbic system of reserpinized rats following peroral administration at highest dose tested (50 umol/kg); Inactive; assay type: functional, organism-based
Mus musculus [15] = assay: Effect on hypothermia in mice following peroral administration; details: po
Felis catus [16] = assay: Maximum decrease in blood pressure observed following 1 mg/kg dose in anesthetized cat; assay type: functional; set-up: unit not given here; method in brief: as §1
Rattus norvegicus [17] = assay: 5-HTP accumulation in hemispheres of reserpinized rats following peroral administration; assay type: functional; details: po
Rattus norvegicus [18] = assay: In vivo motor activity at 0.2 umol/kg (sc) in male rats expressed as accumulated counts/30 min (p < 0.05); assay type: functional
[19] = Half-life time in rats; assay type: ADME, organism-based; details: rat, in vivo; method in brief: as §2
Rattus norvegicus [20] = assay: 5-HTP accumulation in corpus striatum of reserpinized rats following subcutaneous administration; assay type: functional; details: sc
Rattus norvegicus [21] = assay: 5-HTP accumulation in corpus striatum of reserpinized rats following peroral administration; assay type: functional; details: po
Mus musculus [22] = assay: Swimming activity of the treated mice/control mice at 4.0 umol/kg, sc (p < 0.001); assay type: functional
Felis catus [23] = assay: Percent arterial blood pressure at sympathetic nerve discharge in anesthetized cat; assay type: functional; method in brief: as §1
Rattus norvegicus [24] = assay: 5-HTP accumulation in limbic system of reserpinized rats following subcutaneous administration; assay type: functional; details: sc
Rattus norvegicus [25] = assay: DOPA accumulation in corpus striatum of reserpinized rats following peroral administration at highest dose tested (50 umol/kg); Inactive; assay type: functional, organism-based
Rattus norvegicus [26] = assay: 5-HTP accumulation in limbic system of reserpinized rats following peroral administration; assay type: functional; details: po
Rattus norvegicus [27] = assay: DOPA accumulation in hemispheres of reserpinized rats following peroral administration at highest dose tested (50 umol/kg); Inactive; assay type: functional, organism-based
Rattus norvegicus [28] = species on record: Rattus norvegicus; assay: Compound was tested for gross behavioral response in rats; full-blown 5-HT syndrome; assay type: functional, organism-based
Mus musculus [29] = assay: Effect on hypothermia in mice following subcutaneous administration; details: sc
Mus musculus [30] = assay: Swimming activity of the treated mice/control mice at 12 umol/kg, sc; assay type: functional
[31] = biological target: T1, 5-hydroxytryptamine receptor 1A (Homo sapiens, UniProt P08908); assay: Binding affinity against [3H]8-OH-DPAT-labeled 5-hydroxytryptamine 1A receptor sites in cloned CHO cells; assay type: cell-based
T1 sequence (P08908 whole entry): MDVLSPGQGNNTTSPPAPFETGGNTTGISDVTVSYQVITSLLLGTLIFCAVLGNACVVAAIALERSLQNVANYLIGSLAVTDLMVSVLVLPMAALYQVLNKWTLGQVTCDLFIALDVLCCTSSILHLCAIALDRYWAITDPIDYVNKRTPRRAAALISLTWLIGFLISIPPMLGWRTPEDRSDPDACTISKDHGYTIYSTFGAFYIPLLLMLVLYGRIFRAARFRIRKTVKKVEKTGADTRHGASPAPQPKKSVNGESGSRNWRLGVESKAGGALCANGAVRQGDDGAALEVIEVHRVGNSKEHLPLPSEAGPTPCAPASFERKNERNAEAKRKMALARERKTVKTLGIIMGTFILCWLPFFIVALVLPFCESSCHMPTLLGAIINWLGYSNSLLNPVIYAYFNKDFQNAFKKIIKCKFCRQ
Method in brief: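 Competition binding against [3H]-8-OH-DPAT (85 Ci/mmol, 1.2 nM) using 11 dilutions of test compound. Receptor was cloned mammalian 5-HT1A expressed in CHO-K1 cells. IC50 from a one-site nonlinear least-squares fit, converted to Ki by Cheng-Prusoff. Ki reported ±SEM.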

Mus musculus [32] = assay: Swimming activity of the treated mice/control mice at 39 umol/kg, sc; assay type: functional
Rattus norvegicus [33] = assay: In vivo motor activity at 50 umol/kg (sc) in male rats expressed as accumulated counts/30 min; assay type: functional
Rattus norvegicus [34] = species on record: Rattus norvegicus; assay: Compound was tested for gross behavioral response in rats; partial 5-HT syndrome; assay type: functional, organism-based
[35] = Half-life in rats; assay type: ADME, organism-based; details: rat, in vivo
Method in brief: (§3)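 Male Sprague-Dawley rats (300 g) sampled from arterial catheters 24 h after surgery over 10-24 h. Dosing was 5 µmol/kg iv and 40 µmol/kg po, with oral rats fasted 18 h. Parent drug in blood measured by GC/MS after pH 11 dichloromethane extraction with internal standard, samples run in duplicate. Availability from po/iv AUC ratio (n = 4).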

Rattus norvegicus [36] = assay: Oral availability obtained from blood plasma levels of the parent compound following 5 umol /kg intravenous and 40 umol /kg peroral administration; assay type: functional, organism-based; method in brief: as §3
Mus musculus [37] = assay: Swimming activity of the treated mice/control mice at 3.9 umol/kg, sc; assay type: functional
Rattus norvegicus [38] = assay: In vivo motor activity at 12.5 umol/kg (sc) in male rats expressed as accumulated counts/30 min (p < 0.001); assay type: functional
Rattus norvegicus [39] = assay: 5-HTP accumulation in limbic system of reserpinized rats following subcutaneous administration at highest dose tested (50 umol/kg); Inactive; assay type: functional, organism-based
Rattus norvegicus [40] = assay: 5-HTP accumulation in hemispheres of reserpinized rats following subcutaneous administration at highest dose tested (50 umol/kg); Inactive; assay type: functional, organism-based
Rattus norvegicus [41] = species on record: Rattus norvegicus; assay: Compound was tested for gross behavioral response in rats; no change; assay type: functional, organism-based
Rattus norvegicus [42] = assay: 5-HTP accumulation in corpus striatum of reserpinized rats following subcutaneous administration at highest dose tested (50 umol/kg); Inactive; assay type: functional, organism-based

Row | Compound | ED50 (Felis catus [1]) | ED50 (Rattus norvegicus [2]) | ED50 (Rattus norvegicus [3]) | Swimming activity (Mus musculus [4]) | ED50 (Rattus norvegicus [5]) | ED50 (Rattus norvegicus [8]) | Max decrease (Felis catus [10]) | ED50 (Rattus norvegicus [13]) | ED50 (Mus musculus [15]) | Max decrease (Felis catus [16]) | ED50 (Rattus norvegicus [20]) | BP (Felis catus [23]) | ED50 (Rattus norvegicus [24]) | Response (Rattus norvegicus [28]) | ED50 (Mus musculus [29]) | Ki [31] | Swimming activity (Mus musculus [32]) | NA (Rattus norvegicus [5]) | NA (Rattus norvegicus [8]) | Response (Rattus norvegicus [34]) | also measured
1 | CCCN(CCC)C1CCc2cccc(O)c2C1 (racemic) [8-OH-DPAT] | 0.03 µmol/kg | 0.063 µmol/kg | 0.006 µmol/kg | 4.6 T/C | inactive | inactive | 2 | inactive | 30 µmol/kg | 57 | 0.052 µmol/kg | 66% | 0.052 µmol/kg | Active | 3 µmol/kg | – | – | – | – | – | Accumulated counts/30 min (Rattus norvegicus [6]): 17; Swimming activity (Mus musculus [7]): 3.4 T/C; Swimming activity (Mus musculus [9]): 0.9 T/C; bioavailability (Rattus norvegicus [11]): 2.4%; Accumulated counts/30 min (Rattus norvegicus [12]): 883; ED50 (Rattus norvegicus [14]): inactive; ED50 (Rattus norvegicus [17]): 7.6 µmol/kg; Accumulated counts/30 min (Rattus norvegicus [18]): 66; half-life [19]: 1 h; ED50 (Rattus norvegicus [21]): 7.9 µmol/kg; Swimming activity (Mus musculus [22]): 6.7 T/C; ED50 (Rattus norvegicus [25]): inactive; ED50 (Rattus norvegicus [26]): 3 µmol/kg; ED50 (Rattus norvegicus [27]): inactive
2 | CCCN1CCC2c3c(cccc3C(N)=O)CC[C@@H]21 (single isomer, unassigned; (+)-3b) [listing 1 of 2 here] | – | – | – | – | – | – | – | – | – | – | – | – | – | – | – | > 1440 nM | 1.1 | – | – | – | Swimming activity (Mus musculus [30]): 1.2; Accumulated counts/30 min (Rattus norvegicus [33]): 9
3 | CCCN1CCC2c3c(cccc3C(N)=O)CCC21 (racemic) | 0.1 µmol/kg | 1.25 µmol/kg | 0.009 µmol/kg | 6.6 | – | – | 33 | – | 28 µmol/kg | 63 | 0.95 µmol/kg | 82% | 0.93 µmol/kg | – | 3.8 µmol/kg | 2.9 nM | 2.9 | inactive | inactive | Partially active | NA (Rattus norvegicus [13]): inactive; half-life [35]: 1.5 h; bioavailability (Rattus norvegicus [36]): 70%; Swimming activity (Mus musculus [37]): 1.2; Accumulated counts/30 min (Rattus norvegicus [38]): 88
4 | CCCN1CC[C@H]2c3c(cccc3C(N)=O)CC[C@H]21 (stereo in doubt; (-)-3a) | – | – | – | – | – | – | – | – | – | – | – | – | – | Active | – | – | – | inactive | inactive | – | NA (Rattus norvegicus [13]): inactive; NA (Rattus norvegicus [14]): inactive; bioavailability (Rattus norvegicus [36]): 46%; NA (Rattus norvegicus [25]): inactive; NA (Rattus norvegicus [27]): inactive
5 | CCCN1CC[C@H]2c3c(cccc3C(N)=O)CC[C@H]21 (stereo in doubt; (-)-3b) | – | – | – | – | inactive | inactive | – | inactive | – | – | – | – | – | – | – | – | – | – | – | Partially active | –
6 | CCCN1CCC2c3c(cccc3C(N)=O)CC[C@@H]21 (single isomer, unassigned; (+)-3b) [listing 2 of 2 here] | – | – | – | – | inactive | inactive | – | inactive | – | – | – | – | – | – | – | – | – | – | – | – | ED50 (Rattus norvegicus [39]): inactive; ED50 (Rattus norvegicus [40]): inactive; Response (Rattus norvegicus [41]): inactive; ED50 (Rattus norvegicus [42]): inactive
